Legend:
[1] = system: Trypanosoma brucei brucei; assay: In Vitro inhibition of Trypanosomal 110 (EATRO)strain by the compound at a dose of 100 uM; format: functional
L1210 [2] = assay: In vitro Anti Neoplastic Activity against L1210 murine leukemia Cell lines; format: functional, cell-based; settings: Mus musculus
Method in brief: (§1)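 SRB growth assay. Cell lines were grown as monolayers in RPMI-1640 with 5% FCS, 5% NuSerum IV, 20 mM HEPES and 2 mM glutamine, and seeded at 400–1200 cells/well. They attached for 15–18 h before drug. Ten concentrations over 5 logs were tested, with final DMSO ≤0.25%. Exposure was 72 h at 37 °C. Cells were TCA-fixed, stained with sulforhodamine B and read at OD 570 nm. IC50 is 50% growth inhibition.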

MCF7 [3] = assay: In vitro anti Neoplastic Activity against Adriamycin resistant Human Breast adenocarcinoma MCF7-Adr Cell lines; format: functional, cell-based; method in brief: as §1
HT-29 [4] = assay: In vitro anti Neoplastic Activity in Human Colon adenocarcinoma HT-29 Cell lines; format: functional, cell-based; method in brief: as §1
MCF7 [5] = assay: In vitro anti Neoplastic Activity against Human Breast adenocarcinoma MCF-7 Cell lines; format: functional, cell-based; method in brief: as §1
A121 [6] = assay: In vitro anti Neoplastic Activity against Human ovarian carcinoma A121 Cell lines; format: functional, cell-based; method in brief: as §1
A549 [7] = assay: In vitro anti Neoplastic Activity against Human non small cell lung carcinoma A549 Cell lines; format: functional, cell-based; method in brief: as §1
L1210 [8] = assay: In Vitro inhibition of L1210 Murine Leukemia Cells by the compound at a dose of 100 uM; format: functional; settings: Mus musculus
[9] = system: Trypanosoma brucei rhodesiense; assay: In Vitro inhibition of Trypanosomal 243 (KETRI)strain by the compound at a dose of 100 uM; format: functional
[10] = system: Trypanosoma brucei rhodesiense; assay: In vitro anti trypanosomal activity against Trypanosomal 243 (KETRI)strain; format: functional, organism-based
[11] = system: Trypanosoma brucei rhodesiense; assay: Mean survival days against T.b. rhodesiense KETRI 243 tested in mice after intra peritoneal administration at 50 mg/kg for 7 days.; format: functional
[12] = system: Trypanosoma brucei rhodesiense; assay: In vitro anti trypanosomal activity against Trypanosomal 243 As 10e-3 (KETRI)strain; format: functional, organism-based
Mus musculus [13] = assay: Number of mice cured to that of 5 treated with the compound at 25 mg/kg for 7 days; format: functional
[14] = system: Trypanosoma brucei brucei; assay: In vitro anti trypanosomal activity against Trypanosomal 110 (EATRO)strain; format: functional, organism-based
Mus musculus [15] = assay: Number of mice cured to that of 5 treated with the compound at 25 mg/kg for 3 days; format: functional
Mus musculus [16] = organism: Mus musculus; assay: Number of mice cured to that of 5 treated with the compound for 7 days
Mus musculus [17] = assay: Number of mice cured to that of 5 treated with the compound at 100 mg/kg for 7 days; format: functional
Mus musculus [18] = assay: Number of mice cured to that of 5 treated with the compound at 10 mg/kg for 3 days; format: functional
A549 [19] = assay: In vitro anti Neoplastic Activity against Human non small cell lung carcinoma A549 Cell lines;Value ranges from (3-10).; format: functional, cell-based; method in brief: as §1
HT-29 [20] = assay: In vitro anti Neoplastic Activity in Human Colon adenocarcinoma HT-29 Cell lines;Value ranges from (3-30).; format: functional, cell-based; method in brief: as §1
[21] = system: Trypanosoma brucei brucei; assay: Mean survival days against T.b. peritoneal administration at 50 mg/kg for 3 days.; format: functional
[22] = system: Trypanosoma brucei brucei; assay: Mean survival days against T.b. peritoneal administration at 25 mg/kg for 3 days.; format: functional
[23] = system: Trypanosoma brucei brucei; assay: Mean survival days against T.b. brucei LAB 110 EATRO tested in mice administration at 100 mg/kg for 7 days.; format: functional
Method in brief: (§2)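 Female Swiss-Webster mice (20 g) were infected with 2.5×10^5 trypanosomes from a rat infection. Compounds were dissolved in water and given at the stated daily dose by 7 day miniosmotic pumps implanted aseptically. There were 5 mice per group. Viability was checked daily and tail-vein blood smears weekly. The value is mean survival in days. Mice were scored cured if they survived >30 days beyond untreated controls with no parasitemia.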

[24] = system: Trypanosoma brucei brucei; assay: Mean survival days against T.b. brucei LAB 110 EATRO tested in mice administration at 50 mg/kg for 7 days.; format: functional; method in brief: as §2
[25] = system: Trypanosoma brucei rhodesiense; assay: Mean survival days against T.b. rhodesiense KETRI 243 tested in mice after intra peritoneal administration at 50 mg/kg for 7 days.
L1210 [26] = assay: In vitro inhibition of AdoMetDC derived from L1210 Murine Leukemia Cells.; format: functional; settings: Mus musculus, read-out: ID50 (the source's name)
[27] = system: Trypanosoma brucei brucei; assay: Mean survival days against T.b. peritoneal administration at 10 mg/kg for 3 days.; format: functional
[28] = system: Trypanosoma brucei rhodesiense; assay: In vitro anti trypanosomal activity against Trypanosomal 269 (KETRI)strain; format: functional, organism-based
CCRF-CEM = assay: Concentration that causes morphological changes in noninfected CEM-SS cells; format: functional; settings: Homo sapiens, read-out: TC50 (the source's name)
[29] = system: Trypanosoma brucei brucei; assay: Mean survival days against T.b. brucei LAB 110 EATRO tested in mice administration at 25 mg/kg for 7 days.; format: functional; method in brief: as §2
[30] = Differential selectivity as the ratio of TC50 value to that of EC50 value.; format: functional
Method in brief: (§3)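 Syncytial plaque assay: log-phase CEM-SS cells were PBS-washed and plated at 50 000 per well in serum-free RPMI-1640 on poly-L-lysine-coated wells (30 min, 37 °C). They were inoculated with HIV-1 (60–90 PFU) for 120 min, then overlaid with compound in growth medium (2-fold dilutions, 0.00015–20 μM). A second overlay followed on day 3, with 5 days total. EC50 is 50% inhibition of plaque formation. TC50 is morphological change in noninfected CEM-SS cells.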

A121 [31] = assay: In vitro anti Neoplastic Activity against Human ovarian carcinoma A121 Cell lines;Value ranges from (1-30); format: functional, cell-based; method in brief: as §1
[32] = system: Human immunodeficiency virus 1; assay: In Vitro Anti-HIV activity in CEM cells; format: functional, organism-based; settings: Human immunodeficiency virus 1, CCRF-CEM; method in brief: as §3
Mus musculus [33] = assay: Nnumber of mice cured to that of 5 treated with the compound at 50 mg/kg for 3 days; format: functional
[34] = system: Trypanosoma brucei rhodesiense; assay: Mean survival days against T.b. rhodesiense KETRI 243 tested in mice after intra peritoneal administration at 25 mg/kg for 7 days.; format: functional
Mus musculus [35] = assay: Number of mice cured to that of 5 treated with the compound at 50 mg/kg for 7 days; format: functional
MCF7 [36] = assay: In vitro Neoplastic Anti Activity against Human Breast adenocarcinoma MCF-7 Cell lines; format: functional, cell-based
[37] = system: Trypanosoma brucei rhodesiense; assay: In vitro antitrypanosomal activity against Trypanosomal 269 (KETRI)strain; format: functional, organism-based
MCF7 [38] = assay: In vitro Antineoplastic Activity against Adriamycin resistant Human Breast adenocarcinoma MCF7-Adr Cell lines; format: functional, cell-based
[39] = system: Trypanosoma brucei rhodesiense; assay: In vitro antitrypanosomal activity against Trypanosomal 243 (KETRI)strain; format: functional, organism-based
[40] = system: Trypanosoma brucei rhodesiense; assay: In vitro antitrypanosomal activity against Trypanosomal 243 As 10e-3 (KETRI)strain; format: functional, organism-based
Mus musculus [41] = assay: Ratio of number of mice cured to that of total treated with the compound at 10 mg/kg for 3 days; format: functional
Mus musculus [42] = assay: Ratio of number of mice cured to that of total treated with the compound at 50 mg/kg for 7 days; format: functional
HT-29 [43] = assay: In vitro Neoplastic Anti Activity in Human Colon adenocarcinoma HT-29 Cell lines; format: functional, cell-based
[44] = system: Trypanosoma brucei rhodesiense; assay: Mean survival days against T.b. rhodesiense KETRI 243 tested in mice after intra peritoneal administration at 100 mg/kg for 7 days.; format: functional
[45] = system: Trypanosoma brucei brucei; assay: In vitro antitrypanosomal activity against Trypanosomal 110 (EATRO)strain; format: functional, organism-based
Mus musculus [46] = assay: Ratio of number of mice cured to that of total treated with the compound at 100 mg/kg for 7 days; format: functional
A121 [47] = assay: In vitro Antineoplastic Activity against Human ovarian carcinoma A121 Cell lines; format: functional, cell-based
[48] = system: Human immunodeficiency virus 1; assay: In Vitro Anti-HIV activity of the compound; format: functional; settings: read-out: ED50 (the source's name)
Mus musculus [49] = assay: Ratio of number of mice cured to that of total treated with the compound at 50 mg/kg for 3 days; format: functional
Mus musculus [50] = assay: Ratio of number of mice cured to that of total treated with the compound at 25 mg/kg for 7 days; format: functional
Mus musculus [51] = assay: Ratio of number of mice cured to that of total treated with the compound at 25 mg/kg for 3 days; format: functional
A549 [52] = assay: In vitro Antineoplastic Activity against Human non small cell lung carcinoma A549 Cell lines; format: functional, cell-based

CN(Cc1ccc(CN)cc1)C[C@H]1OC(n2cnc3c(N)ncnc32)[C@H](O)[C@@H]1O (stereo partly specified)
inhibition at 100 µM [1]: 21% | IC50 (L1210 [2]): > 600000 nM | IC50 (MCF7 [3]): > 100000 nM | IC50 (HT-29 [4]): > 100000 nM | IC50 (MCF7 [5]): > 100000 nM | IC50 (A121 [6]): > 100000 nM | IC50 (A549 [7]): > 100000 nM | inhibition at 100 µM (L1210 [8]): 21% | inhibition at 100 µM [9]: 23%

CC(=O)OC1C(CN(C)C/C=C\CN)OC(n2cnc3c(N)ncnc32)C1OC(C)=O (stereo unspecified)
IC50 [10]: 14 nM | MSD [11]: 21.2 days | IC50 [12]: 54 nM | No. cured (Mus musculus [13]): 0 | No. of cures (Mus musculus [13]): 5 | IC50 [14]: 14 nM | No. of cures (Mus musculus [15]): 4 | No. cured (Mus musculus [16]): 0 | No. of cures (Mus musculus [17]): 4 | No. of cures (Mus musculus [18]): 4 | IC50 (L1210 [2]): 20000 nM | IC50 (A549 [19]): 10000 nM | IC50 (MCF7 [3]): > 100000 nM | IC50 (HT-29 [20]): 30000 nM | MSD [21]: >34 days | MSD [22]: 33 days | MSD [23]: 26 days | MSD [24]: >34 days | MSD [25]: 21.2 days | IC50 (L1210 [26]): 820 nM | MSD [27]: 17 days | IC50 (MCF7 [5]): 51000 nM | IC50 [28]: 20 nM | CC50 (CCRF-CEM): 12000 nM | MSD [29]: >34 days | Ratio [30]: 240 | IC50 (A121 [31]): 30000 nM | EC50 [32]: 50 nM | No. of cures (Mus musculus [33]): 5 | MSD [34]: 18 days | No. cured (Mus musculus [35]): 0 | No. of cures (Mus musculus [35]): 5

CN(C/C=C\CN)C[C@H]1O[C@@H](n2cnc3c(N)ncnc32)[C@H](O)[C@@H]1O
MSD [11]: 31.3 days | IC50 (MCF7 [36]): > 100000 nM | IC50 [37]: 220 nM | IC50 (MCF7 [38]): 200000 nM | MSD [21]: >34 days | MSD [22]: >34 days | IC50 [39]: 40 nM | IC50 [40]: 100 nM | No. cured/total (Mus musculus [41]): 4 | No. cured/total (Mus musculus [42]): 2 | IC50 (HT-29 [43]): > 100000 nM | MSD [44]: 32 days | IC50 [45]: 100 nM | IC50 (L1210 [26]): 78 nM | MSD [27]: 12 days | No. cured/total (Mus musculus [46]): 4 | CC50 (CCRF-CEM): < 6250 nM | IC50 (A121 [47]): > 100000 nM | EC50 [48]: 930 nM | No. cured/total (Mus musculus [49]): 5 | Selectivity [30]: 6.7 | No. cured/total (Mus musculus [50]): 2 | MSD [34]: 31 days | No. cured/total (Mus musculus [51]): 5 | IC50 (A549 [52]): 3000 nM
